According to PMC3733550 (Biochemical pharmacology, 2011):
Where two headings read alike, the source gives them in different places. Marks after values point to notes of the source that are not given here.

Assays:
[1] = test system: ABCG2-expressing MDA-MD-231/R cells; experiment: Re-sensitization of MDA-MB-231/R cells to mitoxantrone; assay type: cell-based, human
ABCG2 [2] = molecular target: T1, ABCG2 (Homo sapiens, UniProt Q9UNQ0); details: read-out: EC50 PhA; increasing PhA content in ABCG2 over-expressing MDA-MB-231/R cells; cited from earlier work
T1 sequence (Q9UNQ0 1-655): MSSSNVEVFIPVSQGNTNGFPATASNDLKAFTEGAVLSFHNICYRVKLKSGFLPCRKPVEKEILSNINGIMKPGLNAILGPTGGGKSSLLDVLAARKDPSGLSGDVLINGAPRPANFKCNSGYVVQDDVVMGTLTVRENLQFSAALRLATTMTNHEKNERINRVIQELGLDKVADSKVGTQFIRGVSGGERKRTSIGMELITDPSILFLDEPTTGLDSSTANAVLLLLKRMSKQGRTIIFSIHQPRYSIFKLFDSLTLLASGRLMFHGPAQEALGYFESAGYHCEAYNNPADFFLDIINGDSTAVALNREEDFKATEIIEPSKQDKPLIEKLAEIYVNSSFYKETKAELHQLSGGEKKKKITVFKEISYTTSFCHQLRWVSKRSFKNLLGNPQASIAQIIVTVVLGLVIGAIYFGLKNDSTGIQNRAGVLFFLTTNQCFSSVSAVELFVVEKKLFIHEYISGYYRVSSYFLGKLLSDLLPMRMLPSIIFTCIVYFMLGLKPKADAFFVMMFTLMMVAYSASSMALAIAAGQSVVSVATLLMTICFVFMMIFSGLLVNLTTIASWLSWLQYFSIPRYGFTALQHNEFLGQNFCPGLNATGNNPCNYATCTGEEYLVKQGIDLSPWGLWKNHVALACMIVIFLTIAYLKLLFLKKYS

MDA-MB-231/V cells = experiment: Growth inhibition by mitoxantrone in parental MDA-MB-231/V cells; assay type: cell-based; details: Homo sapiens, MDA-MB-231, 72 h, read-out: IC50 value of MX in MDA-MB-231/V cells
[3] = test system: ABCG2 expression in MDA-MB-231/R cells; experiment: Western blot analysis of ABCG2 protein levels in MDA-MB-231/R cells; assay type: cell-based, human; details: 72 h; A-2 0.5 μM or 1 μM; MX 0.1 μM
ABCG2 [4] = molecular target: T1, ABCG2; experiment: ABCG2 ATPase assay; assay type: biochemical
ABCG2 [5] = molecular target: T1, ABCG2; experiment: Photoaffinity labeling of ABCG2 with [125I]-IAAP in MCF-7 FLV1000 membranes; assay type: binding; details: test compound 5 μM
MDA-MB-231/R = experiment: Cell cytotoxicity by MTT assay on MDA-MB-231/R cells; assay type: cell-based, human; details: % of control cells (1% DMSO)
In short: (§1)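 Cells grown in RPMI 1640 with 10% FBS and 1.0 mg/ml geneticin at 37°C, 5% CO2, and used within 10 passages. 10^4 cells/well were seeded for 24 h, then exposed for 72 h to test compound (5 or 10 μM; 1% v/v DMSO final). After a PBS wash, MTT was added (3 h, 37°C), formazan dissolved in DMSO, and A590 read. Viability is % of 1% DMSO controls, mean (SD) of three independent determinations.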

MDA-MB-231/V = experiment: Cell cytotoxicity by MTT assay on MDA-MB-231/V cells; assay type: cell-based, human; details: % of control cells (1% DMSO)
In short: as §1

COc1ccc2c3c([nH]c2c1)[C@H](C=C(C)C)N1C(=O)[C@@H]2CCCN2C(=O)[C@@H]1C3 [FTC, fumitremorgin C]
Resistance index ([1]; MX + test compound 0.05 μM, IC50 of MX R cells + test compound / IC50 of MX V cells): 7.4 | EC50 (ABCG2 [2]): 1300 nM

O=C1c2c(O)ccc(O)c2C(=O)c2c(NCCNCCO)ccc(NCCNCCO)c21 [Mitoxantrone]
IC50 ([1]; Homo sapiens, MDA-MB-231, 72 h, read-out: IC50 of mitoxantrone): 920 nM | IC50 (MDA-MB-231/V cells): 70 nM | Effect on ABCG2 protein levels in R cells [3]: no effect

O=C1/C(=C/c2ccccc2)Oc2ccccc21 [UA-1]
ATPase activity (fold stimulation) (ABCG2 [4]): 2.8 fold | EC50 (ABCG2 [4]): 190 nM | Effect on photolabelling of ABCG2 by [125I]-IAAP (in words) (ABCG2 [5]): minimal changes | % Viability MDA-MB-231/R 5 μM (MDA-MB-231/R; 5 μM): 68 (10) ^d % | % Viability MDA-MB-231/R 10 μM (MDA-MB-231/R; 10 μM): 60 (8) ^c % | % Viability MDA-MB-231/V 5 μM (MDA-MB-231/V; 5 μM): 98 (9) ^d % | % Viability MDA-MB-231/V 10 μM (MDA-MB-231/V; 10 μM): 103 (7) ^c %
